The results in this text go back to ChEMBL document CHEMBL4513216, “Probing the Open Global Health Chemical Diversity Library for Multistage-Active Starting Points for Next-Generation Antimalarials” (ACS Infect Dis, 2020).

The nature of the series: Toxicity liver stage against HepG2, at 10uM. It is filed as cell-based. Also noted: test concentration 10 uM, cell line HepG2-A16-CD81EGFP. To be noted: human, HepG2-A16-CD81EGFP cells; read-out: INHIBITION
The procedure, abridged:
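Uninfected HepG2-A16-CD81EGFP cells, 3 × 10^3 per well, 1536-well, plated on prespotted compound at 10 μM final, parasite-free screening media added to match infected plates; puromycin 10 μM positive, DMSO 0.5% negative; run in parallel with 48 h PbLuc assay at 37 °C, 5% CO2; viability by CellTiter-Glo luminescence, normalized to controls.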
Take `Cc1csc(CN(C)C(=O)C2CCC(=O)N(CCN(C)C)C2)n1` (stereo not given): the cytotoxicity at 10 µM is 15.6%.
Turning to `Cn1ncc(N2CCOCC2)c(Cl)c1=O`, the cytotoxicity at 10 µM is -13.8%.
On to `COC(=O)[C@H]1CN(C(=O)NC(C)C)CCN1C(=O)CSC`, for which the cytotoxicity at 10 µM was -6.52%.
In the case of `CNC(=O)C(C)(C)N1CCC[C@H]1C(=O)NC1CCCC1`, the cytotoxicity at 10 µM is -3.01%.
For the compound `COc1ccc2c(c1)nc1n2[C@@H](CNCc2nccs2)COC1`, the cytotoxicity at 10 µM is -1.57%.
For `CCNC(=O)N1C[C@@H]2OCC(=O)N(C)[C@@H]2C1` the value was 7.65%; for `CCNC(=O)N1CC[C@H]2CC(=O)N(C3CCCCC3)CC[C@H]2C1`, -1.08%.
Consider `CCNC(=O)NC[C@H]1COCc2nc3cc(C)ccc3n21`, for which the cytotoxicity at 10 µM worked out at 3.72%.
As for `CC(c1ccncc1)N(CCN(C)C)C(=O)Nc1ccc(Cl)cc1` (stereo not given), the cytotoxicity at 10 µM is 8.88%.
The same measure for `CN1C[C@@H](O)[C@]2(CCN(C(=O)c3ccccc3)C2)S1(=O)=O`: 0.148%.
In the case of `CC(=O)NCC(=O)N1CCOC2(CCCN(c3ccc(C)nn3)C2)C1` (stereo not given), the cytotoxicity at 10 µM came to 0.876%.
The same measure for `CCO[C@@H]1CC[C@H]2[C@H]1OCCN2Cc1ccc(F)cc1`: 10.3%.
For the compound `CC(=O)N1CCC2(CC1)CC(NC(=O)N(C)C)c1cc(C)ccc12` (stereo not given), the cytotoxicity at 10 µM is 4.3%.
For `CCC(=O)N1CCC2(CC1)CC(Oc1ccccc1)CO2` (stereo not given) the value was 7.69%; for `CC(C)NC(=O)c1cc2c(s1)CCN2C(=O)CN(C)C`, 1.94%; for `Cc1c(Br)c(C(F)(F)F)nn1C(C)C(=O)O` (stereo not given), 8.05%.
For the compound `COc1ccc(C(C)Nc2ncnc3c2NC(=O)CN3)cc1` (stereo not given), the cytotoxicity at 10 µM came out at 7.83%.
Consider `CCCNC(=O)c1nn(CC)cc1NC(=O)C(C)n1ncc(Cl)c1C` (stereo not given), for which the cytotoxicity at 10 µM was 7.19%.
The same measure for `Cc1cc(C(F)(F)F)nc(N2CCN3CCCC3C2)n1` (stereo not given): 4.78%.
Consider `Cc1cc(-c2cc3nc(C)c(C)c(NCC4COCCO4)n3n2)no1` (stereo not given), for which the cytotoxicity at 10 µM was found to be 8.97%.
As for `CCCc1cc(C(=O)NC(C)c2ccccc2)n(C)n1` (stereo not given), the cytotoxicity at 10 µM is -4.45%.
For `Cc1c[nH]c(C2COCCN2C(=O)c2n[nH]c(=O)c3ccccc23)n1` (stereo not given) the value was -0.555%; for `CCc1noc(CCC(=O)N[C@@H]2CC[C@@H](n3ccnc3)[C@@H]2O)n1`, -15.5%.
For `Cc1ccc2c(c1)C(=O)NCC1(CCN(C(=O)c3ccnn3C)CC1)O2` the value was -16.6%; for `O=c1[nH]c(N2CCCCC2)nc2c1CCN(Cc1cccnc1)C2`, -3.07%.
For `CCCC(=O)N1CCN(Cc2cc(-c3ccncc3)nn2C)CC1` the value was -27.1%; for `CS(=O)(=O)N1CCN(Cc2cccs2)CC(C(N)=O)C1` (stereo not given), 18%; for `CN(C)CC1(O)CCN(S(=O)(=O)c2cccc(F)c2)C1` (stereo not given), 2.36%.
In the case of `CN(C(=O)C1CCOCC1)[C@@H]1CCC[C@@H](N2CCCC2)[C@@H]1O`, the cytotoxicity at 10 µM was -6.22%.
With `Cc1ccc(C(=O)NC2CCCN(C)C2)c(=O)[nH]1` (stereo not given), the cytotoxicity at 10 µM was -6.96%.
On to `CC(C)Cc1noc(CN2CCCC(CNS(N)(=O)=O)C2)n1` (stereo not given), for which the cytotoxicity at 10 µM was -4.88%.
The same measure for `CC(=O)NCc1ccc(C(=O)N2CCCc3c(F)ccc(C)c32)cc1`: -3.26%.
In the case of `COCCN(C)CC1CCCN1S(=O)(=O)c1cccc(F)c1F` (stereo not given), the cytotoxicity at 10 µM turned out to be 4.93%.
For `COc1c(C2CCCN2CC(=O)N(C)c2nccs2)c(C)nn1C` (stereo not given) the value was 3.37%; for `Cc1cc(NCCC(=O)NC2CCCCC2)nc(-c2ccncc2)n1`, -5.37%; for `CCOC(C)C(=O)Nc1ccc2c(ccn2CC)c1` (stereo not given), 0.877%.
Consider `CCOC(C)c1nc(CN2CCN(c3ncc(C)cn3)CC2)cs1` (stereo not given), for which the cytotoxicity at 10 µM is -0.509%.
The same measure for `CC(C)(C)N1CCN(C(=O)c2cccnc2-n2cncn2)CC1`: 4.22%.
Consider `CC(C)CNC(=O)CNC(=O)NC(c1nccs1)C1CC1` (stereo not given), for which the cytotoxicity at 10 µM is -6.66%.
For `Cc1nc(C(=O)N(C)CC2CCCO2)nn1-c1ccccc1C(C)C` (stereo not given) the value was -3.62%; for `CNC(=O)C1CCCCN1C(=O)c1n[nH]c(=O)c2ccccc12` (stereo not given), 0.0666%.
The same measure for `CC(C)c1nsc(NC2CC(=O)N(C(C)(C)C)C2)n1` (stereo not given): 5.09%; for `Cc1ccc(C)c(CN2CCOC(c3noc(C)n3)C2)c1` (stereo not given): 5.12%; for `Cc1ccc2c(c1)OCCN2C(=O)c1ccc(=O)n(C)c1`: -5.88%.
For the compound `Cc1nn(C)c(C)c1NC(=O)CN1CCc2c(nc(C(C)C)n2C)C1`, the cytotoxicity at 10 µM is -8.02%.
On to `O=C(c1ccsc1)N1CCC2(CC1)CCN(S(=O)(=O)C1CC1)CC2`, for which the cytotoxicity at 10 µM is -109%.
As for `O=C(N[C@@H]1CN(Cc2ccco2)[C@@H]2CCCO[C@@H]21)c1cscn1`, the cytotoxicity at 10 µM is -105%.
For `O=C1CC(c2ccncc2)C2(CCN(Cc3cccnc3)CC2)N1` (stereo not given) the value was 6.26%; for `CCS(=O)(=O)N1CCC2(CCC2NC(=O)c2ccn(C)c2)CC1` (stereo not given), -2.11%; for `O=C(c1ccc[nH]1)N1C[C@H]2CN(Cc3cccc(F)c3)C(=O)[C@H]2C1`, 3.99%.
For `Cc1cc(C)n(CCCN(C)c2cc(C3CC3)ncn2)n1` the value was -0.609%; for `CN1CCN(C[C@@H]2CN(C3Cc4ccccc4C3)C[C@@H]2CO)CC1`, 8.29%; for `O=S(=O)(c1cccnc1)N1CCCCC1CCN1CCOCC1` (stereo not given), -3.03%.
The same measure for `CCC(C(=O)NCC1=CCN(C)CC1)c1ccccc1` (stereo not given): -7.66%; for `CO[C@H]1CN(C(C)C)C[C@@H]1NC(=O)Nc1ccc2oc(C)cc2c1`: 0.0448%.
Take `COc1ccc(N2CCN(C(=O)CCc3n[nH]c(C)n3)CC2=O)cc1`: the cytotoxicity at 10 µM is -0.524%.
For `Cc1ccc(C(C(=O)O)N(C)CCN2CCOCC2)c(F)c1` (stereo not given) the value was 4.28%; for `O=C(NCc1csc(-c2cnccn2)n1)c1cnn2c1CCCC2`, 0.209%.
The same measure for `O=C(O)CN(Cc1ccsc1)CC1CCCO1` (stereo not given): -4.39%.
For `CCCc1nnc(NC(C)c2ccc(F)cc2)o1` (stereo not given) the value was 2.08%; for `CCc1ccc(CN(C)C(=O)c2ccc(CSc3nnc[nH]3)o2)nc1`, -2.19%; for `O=C(O)c1ccnc(-c2ccnc(NCCc3ccc(F)cc3)n2)c1`, 1.74%.
Take `CN(C)c1ccccc1C(=O)N1CCOC2(CNCCOC2)C1` (stereo not given): the cytotoxicity at 10 µM was -1.08%.
With `CC(O)c1cn(CC2CCN(C(=O)CN(C)C(C)C)CC2)nn1` (stereo not given), the cytotoxicity at 10 µM is -1.58%.
For `Cc1cc(C)c2nc(CN3C[C@H](CCO)[C@@H](N)C3)cc(O)c2c1` the value was 5.29%; for `Cc1ccccc1-n1cc(-c2ccnc(N[C@@H](CO)C(C)C)n2)cn1`, -3.39%; for `CN(C)C(=O)c1cccnc1-c1ccc2c(c1)OCCO2`, 5.73%.
For `COCC(=O)N1CCc2cccc(S(=O)(=O)N3CCN(C)CC3)c2C1` the value was 5.07%; for `CCn1cc(-c2cc(C(F)(F)F)n(CCCN)n2)cn1`, -7.86%.
Consider `Cc1nc(-c2ccccc2)sc1CNC1CCc2ncnn2C1` (stereo not given), for which the cytotoxicity at 10 µM was -4.07%.
For `O=C(NCC1CCOC1)c1csc(-c2ccc(Cl)cc2)n1` (stereo not given) the value was -11.6%.
Regarding `O=C(Cc1ccc2c(c1)CCC2)NCCNc1cnccn1`, the cytotoxicity at 10 µM was -0.037%.
For `COCCN1CCC(CNC(=O)C2(c3ccc(F)cc3)CCC2)CC1` the value was -4.45%.
The same measure for `CCS(=O)(=O)N1CCC(NC(=O)c2cc(C)ccc2O)CC1`: -8.92%; for `Cn1cc(CC2CCN(C(=O)NCc3cccc(C#N)c3)C2)cn1` (stereo not given): -12.3%.
As to `COC(=O)c1cc(C(=O)N2CCCC(C)C2)n(-c2ccccc2)n1` (stereo not given), the cytotoxicity at 10 µM is -11.9%.
The same measure for `Cc1cc(C(=O)N2CCCC(n3nc(C)cc3C)C2)on1` (stereo not given): -7.69%; for `CN1C(=O)CCC12CCC(NCc1ccsc1)CC2` (stereo not given): 3.56%; for `CNC(=O)CN1CC[C@H]2CN(C(=O)c3cccc(C)c3)C[C@H]2C1`: -2.45%.
For `COCCN1CCc2ncnc(-c3ccccc3)c2CC1`, the cytotoxicity at 10 µM is 9.99%.
`C[C@H]1CN(c2ccccn2)C[C@@]12CCN(c1cccnc1)C2=O`: the cytotoxicity at 10 µM was -2.62%.
For `Cc1ccsc1C(=O)N1CCc2ncc(CN3CCCC3)n2CC1` the value was -111%; for `O=C1N(CC2CCCC2)CCC12CCN(c1ncc(F)cn1)CC2`, 11.2%.
For `Cc1nnc(N2CCCC3(CN(Cc4nccs4)CCO3)C2)o1` (stereo not given) the value was 2.08%.
The same measure for `COc1ccc(CN2CCC3(CCN(c4cccnc4)C3=O)C2)cc1` (stereo not given): 5.16%; for `CN(C)c1ncc(-c2cccc(F)c2)c(C2CNCCO2)n1` (stereo not given): -29.9%; for `Cc1oncc1C(=O)N1CC[C@@H]2[C@@H]1CC(=O)N2Cc1cccnc1`: 5.44%.
For the compound `O=C1COC2(CCN(CC3CCC3)CC2)CN1c1cncnc1`, the cytotoxicity at 10 µM was -1.11%.
For `CN(C)C[C@H]1C[C@@H]2CN(Cc3ccoc3)C[C@@H]2O1` the value was 4.85%.
Regarding `COCCN1C[C@@H](C)[C@@]2(COCCN(C(=O)c3cnc(C)cn3)C2)C1`, the cytotoxicity at 10 µM is -0.665%.
On to `CCN1Cc2nccn2CC(COCc2csc(C)n2)C1` (stereo not given), for which the cytotoxicity at 10 µM stood at 3.86%.
For `COCC1CC2(CCN(Cc3ccccn3)CC2)CN1c1ncccn1` (stereo not given) the value was 14.4%.
For `Cc1nc(CO[C@@H]2CC[C@H]3[C@H]2OCCN3Cc2cccnc2)cs1` the value was -1.43%.
The same measure for `COCCN(C)CC(=O)N1C[C@@H]2CC[C@H]1CN(C(=O)c1ccncc1)C2`: -0.908%; for `O=C1NCC2(CCC(C(=O)N3CCCC(O)C3)CC2)Oc2ccccc21` (stereo not given): -24.1%.
